Laboratory results as given in PMC9710334 (BMJ Open Gastroenterology, 2022).

Key:
[1] = tested on: liver fibrosis in patients with advanced PBC; assay: Paired liver biopsy histology; assay type: in vivo, human
Summary of the method: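 Paired liver biopsies were taken at screening (baseline) and within 2 weeks of the final dose of the 12-cycle iv regimen (280 or 380 mg/m2/4 hours, twice weekly). Sections were stained with Masson's trichrome, H&E and Sirius red. Three independent central pathologists scored the slides blinded, using Knodell and Ishak modified HAI for grade and fibrosis stage. Analysis was descriptive.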

[2] = tested on: patients with advanced PBC; assay: Liver stiffness; assay type: in vivo, human
Summary of the method: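 Patients aged 20–74 years with PBC and Scheuer stage III or higher fibrosis on screening biopsy received iv OP-724 at 280 or 380 mg/m2 over 4 hours, twice weekly for 12 cycles. Liver stiffness was measured by FibroScan, and the Child-Pugh score, MELD score and Enhanced Liver Fibrosis score were determined. Prespecified change was from baseline to 12 weeks. Analysis was descriptive, mean±SD, with no statistical testing.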

[3] = tested on: cholestatic liver fibrosis models; details: cited from earlier work
[4] = tested on: P300/β-catenin signalling; details: ref 20 23; cited from earlier work
CBP/β-catenin = details: cited from earlier work
[5] = patient P101-01, 12 weeks, baseline 6
[6] = patient P101-02, 12 weeks, baseline 2
[7] = patient P101-02, 12 weeks, baseline 6
[8] = patient P101-04, 12 weeks, baseline 1
[9] = patient P101-07, 12 weeks, baseline 2
[10] = patient P101-07, 12 weeks, baseline 3
[11] = patient P101-08, 12 weeks, baseline 3
[12] = before and after administration
[13] = patient P101-07, 12 weeks, baseline 5
[14] = patient P101-08, 12 weeks, baseline 6

C[C@H]1[C@H]2N(C(=O)CN(C)N2C(=O)NCc2ccccc2)[C@@H](Cc2ccc(OP(=O)(O)O)cc2)C(=O)N1Cc1cccc2cccnc12 [OP-724]
patients with a decrease in the fibrosis stage by 1 or more ([1]; paired biopsies, baseline vs 12 weeks, 2/5 patients): 40%
patients with a decrease (improvement) in the mHAI score ([1]; paired biopsies, baseline vs 12 weeks, 3/5 patients): 60%
patients with a decrease in the CPA ([1]; paired biopsies, baseline vs 12 weeks, three of five patients): 60%
Modified HAI score: Confluent necrosis ([1]; patient P101-01, 12 weeks, baseline 0): 0
Modified HAI score: Lobular inflammation ([1]; patient P101-01, 12 weeks, baseline 1): 1
Modified HAI score: Interface hepatitis ([1]; patient P101-01, 12 weeks, baseline 2): 2
Modified HAI score: Portal inflammation ([1]; patient P101-01, 12 weeks, baseline 3): 3
Modified HAI score: Stage ([1]; patient P101-01, 12 weeks, baseline 4): 3
Modified HAI score: HAI score [1, 5]: 6
Collagen proportional area, Sirius red positive area ([1]; patient P101-01, 12 weeks, baseline 7.8010627): 2.739%
Modified HAI score: Confluent necrosis ([1]; patient P101-02, 12 weeks, baseline 0): 0
Modified HAI score: Interface hepatitis [1, 6]: 1
Modified HAI score: Lobular inflammation [1, 6]: 1
Modified HAI score: Portal inflammation [1, 6]: 1
Collagen proportional area, Sirius red positive area ([1]; patient P101-02, 12 weeks, baseline 4.9477138): 3.714%
Modified HAI score: Stage ([1]; patient P101-02, 12 weeks, baseline 5): 5
Modified HAI score: HAI score [1, 7]: 3
Modified HAI score: Confluent necrosis ([1]; patient P101-04, 12 weeks, baseline 0): 1
Modified HAI score: Lobular inflammation [1, 8]: 2
Modified HAI score: Portal inflammation [1, 8]: 3
Modified HAI score: Interface hepatitis ([1]; patient P101-04, 12 weeks, baseline 2): 3
Modified HAI score: Stage ([1]; patient P101-04, 12 weeks, baseline 3): 5
Modified HAI score: HAI score ([1]; patient P101-04, 12 weeks, baseline 4): 9
Collagen proportional area, Sirius red positive area ([1]; patient P101-04, 12 weeks, baseline 6.8891091): 7.584%
Modified HAI score: Confluent necrosis [1, 9]: 0
Modified HAI score: Interface hepatitis [1, 9]: 2
Modified HAI score: Lobular inflammation [1, 10]: 2
Modified HAI score: Portal inflammation [1, 10]: 2
Modified HAI score: Stage [1, 10]: 3
Collagen proportional area, Sirius red positive area ([1]; patient P101-07, 12 weeks, baseline 3.8731926): 3.646%
Modified HAI score: HAI score ([1]; patient P101-07, 12 weeks, baseline 10): 6
Modified HAI score: Confluent necrosis [1, 11]: 0
Modified HAI score: Lobular inflammation [1, 11]: 3
Modified HAI score: Portal inflammation [1, 11]: 2
Modified HAI score: Interface hepatitis ([1]; patient P101-08, 12 weeks, baseline 4): 1
Modified HAI score: Stage ([1]; patient P101-08, 12 weeks, baseline 5): 2
Collagen proportional area, Sirius red positive area ([1]; patient P101-08, 12 weeks, baseline 7.7587483): 3.484%
Modified HAI score: HAI score ([1]; patient P101-08, 12 weeks, baseline 13): 6
septal thickness in liver parenchyma, Masson's trichrome staining ([1]; patients P101-01 and P101-08, after OP-724 administration): reduction in septal thickness
change in mean CP score ([2]; 12 weeks after administration): no changes
change in mean MELD score ([2]; 12 weeks after administration): no changes
change in Enhanced Liver Fibrosis score [2, 12]: no significant change
change in liver stiffness by FibroScan [2, 12]: no significant change
ELF score ([2]; patient P101-01, 12 weeks, baseline 1.2): 0.9
Child-Pugh score [2, 5]: 7
FibroScan ([2]; patient P101-01, 12 weeks, baseline 9.1): 8.9 kPa
MELD score ([2]; patient P101-01, 12 weeks, baseline 15): 15
ELF score ([2]; patient P101-02, 12 weeks, baseline 0.78): 0.24
MELD score [2, 6]: 2
Child-Pugh score [2, 7]: 6
FibroScan ([2]; patient P101-02, 12 weeks, baseline 40.3): 33.8 kPa
ELF score ([2]; patient P101-04, 12 weeks, baseline 2.46): 3.16
MELD score ([2]; patient P101-04, 12 weeks, baseline 6): 8
Child-Pugh score ([2]; patient P101-04, 12 weeks, baseline 7): 7
FibroScan ([2]; patient P101-04, 12 weeks, baseline 26.3): 23.6 kPa
Child-Pugh score [2, 13]: 5
MELD score [2, 13]: 5
FibroScan ([2]; patient P101-07, 12 weeks, baseline 11.6): 9.2 kPa
ELF score ([2]; patient P101-07, 12 weeks, baseline −0.1): −0.07
ELF score ([2]; patient P101-08, 12 weeks, baseline 0.96): 1.48
Child-Pugh score [2, 14]: 6
MELD score [2, 14]: 6
FibroScan ([2]; patient P101-08, 12 weeks, baseline 22.3): 36.3 kPa
antifibrotic effect [3]: exerts an antifibrotic effect
inhibition of P300/β-catenin signalling [4]: does not inhibit
inhibition of the interaction between CBP and β-catenin (CBP/β-catenin): selectively inhibits
